# Molecular target: Gamma-secretase
# Test: Modulation of human gamma secretase overexpressed in CHO cells co-expressing wild type human APP assessed as inhibition of amyloid beta-42 production after 24 hrs by ELISA
# Assay type: cell-based
# Conditions: not given
# Outline: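 Whole-cell assay in CHO cells expressing wild-type APP; Aβ42 IC50 reported as geometric mean of at least two experiments.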
row,IC50 [µM],Structure (SMILES)
1,0.302,Cc1cn(-c2ccc3n(c2=O)CCN(CCOc2ccccc2-c2csc(C)n2)C3=O)cn1
2,0.104,Cc1cn(-c2ccc3n(c2=O)CCN(CCOc2ccccc2-c2cc(C)ns2)C3=O)cn1
3,0.018,Cc1cn(-c2ccc3n(c2=O)CCN(CCOc2ccccc2-c2csc(C(F)(F)F)n2)C3=O)cn1
4,0.072,Cc1cn(-c2ccc3n(c2=O)CCN(CCOc2ccccc2-c2cc(C(F)F)no2)C3=O)cn1
5,0.017,Cc1cn(-c2ccc3n(c2=O)CCN(CCOc2ccccc2-c2cc(C(F)(F)F)no2)C3=O)cn1
6,0.025,Cc1cn(-c2ccc3n(c2=O)CCN(CCOc2ccc(F)c4nc(C(F)(F)F)sc24)C3=O)cn1
7,0.128,Cc1cn(-c2ccc3n(c2=O)CCN(CCOc2ccccc2C(C)(C)C)C3=O)cn1
8,0.073,Cc1cn(-c2ccc3n(c2=O)CCN(CCOc2ccccc2C2CCC2)C3=O)cn1
9,0.059,Cc1cn(-c2ccc3n(c2=O)CCN(CCOc2ccc(F)cc2C2CC(F)(F)C2)C3=O)cn1
10,0.03,Cc1cn(-c2ccc3n(c2=O)CCN(CCOc2ccc(F)cc2C(C)(C)C(F)(F)F)C3=O)cn1
11,0.02,Cc1cn(-c2ccc3n(c2=O)CCN(CCOc2ccc(F)cc2[C@@H](C)C(F)(F)F)C3=O)cn1
12,0.085,Cc1cn(-c2ccc3n(c2=O)CCN(CCOc2ccc(F)cc2[C@H](C)C(F)(F)F)C3=O)cn1
13,0.006,Cc1cn(-c2ccc3n(c2=O)CCN([C@@H](C)COc2ccc(F)cc2[C@@H](C)C(F)(F)F)C3=O)cn1

# System: MDR1 (human)
# Test: Efflux ratio of apparent permeability from basolateral to apical over apical to basolateral side in MDCK cells expressing human MDR1 at 2 uM after 5 hrs by transwell assay
# Assay type: ADME, cell-based, Canis lupus familiaris
# Conditions: dog
# Outline: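 MDR1/MDCK assay using MDCK cells transfected with the human P-glycoprotein gene; efflux ratio reported.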
row,"efflux ratio at 5 h, 2 µM",Structure (SMILES)
1,1.7,Cc1cn(-c2ccc3n(c2=O)CCN(CCOc2ccccc2C(C)(C)C)C3=O)cn1

# System: not listed separately
# Test: Apparent intrinsic clearance in human liver microsomes
# Assay type: ADME
# Conditions: read-out: CLH(app)
row,CLint scaled [mL/min/kg],Structure (SMILES)
1,8.1,Cc1cn(-c2ccc3n(c2=O)CCN(CCOc2cccc4ccc(F)cc24)C3=O)cn1
2,95.7,Cc1cn(-c2ccc3n(c2=O)CCN(CCOc2ccccc2C(C)(C)C)C3=O)cn1
